# Screens as filed in PubChem.
# Sampled rows, rich in hits. Any-hit rate of the full collection: about 3.5%.
# MrgX1 allo act: allosterically activates human MrgX1 receptor signaling. B-score at 10 µM. actives 0.63% (n = 310,000). AID 588675. Q96LB2. MrgX1-HEK293, Fluo-4 calcium flux, FDSS; hits give high values;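 active = plate-corrected calcium response at least 3 library SD above typical, normal starting fluorescence, not activating the receptor alone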;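 note: compound read alongside a low EC10 to EC30 dose of BAM8-22 agonist; peak minus trough fluorescence over baseline measured at the second addition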
# Target sequence (Q96LB2 whole entry, looked up): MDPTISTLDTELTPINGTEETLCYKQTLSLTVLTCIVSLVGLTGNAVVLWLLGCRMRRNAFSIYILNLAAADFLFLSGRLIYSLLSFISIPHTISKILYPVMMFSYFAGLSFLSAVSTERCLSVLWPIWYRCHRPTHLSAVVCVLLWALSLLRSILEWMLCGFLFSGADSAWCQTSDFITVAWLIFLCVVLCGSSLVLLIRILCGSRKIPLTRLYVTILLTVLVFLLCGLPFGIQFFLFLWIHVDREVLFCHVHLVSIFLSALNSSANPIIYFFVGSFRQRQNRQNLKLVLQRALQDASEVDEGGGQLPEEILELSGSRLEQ
# MrgX1 antag: antagonists of human MrgX1 receptor; Q96LB2; MRGX1-HEK293 calcium flux, Fluo-4, BAM8-22 antagonism; hits give low values; B-score at 10 µM; actives 1.3% (n = 310,000);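 active = calcium-response B-score plate-corrected more than 3 library SD below zero, starting fluorescence within 5 deviations, no agonist response on first addition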;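 note: peak minus trough fluorescence over baseline after final BAM8-22 challenge near maximal dose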
# RGS4 act: potentiators or activators of RGS4. HEK293 M3R/inducible RGS4, carbachol calcium flux Fluo4; hits give low values. B-score at 10 µM. actives 0.92% (n = 310,000);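 active = B-score of the integrated calcium signal more than 4 SD below the library mean, with starting fluorescence not abnormally high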;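 note: negative B-score means reduced calcium response which marks RGS4 activation or potentiation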
#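 Assay system: Inducible-RGS4 HEK293 cells carrying M3 receptor | Schedule: Compound preincubation 20 min at room temperature before agonist | Signal: Kinetic calcium fluorescence imaging with Fluo4-AM dye, 2 µM | Read-out basis: B score from integrated fluorescence ratio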
# MrgX1 agonist: agonists of human MrgX1 receptor; Q96LB2; MrgX1-HEK293 cells, Fluo-4 calcium fluorescence, agonist mode; hits give high values; B-score at 10 µM; actives 0.44% (n = 310,000);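 active = calcium response B-score plate-corrected fluorescence ratio at least 3 library SD, with starting fluorescence B-score inside 5 SD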
#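 Material: MrgX1-expressing HEK293 cells; input: 15,000 cells per well; doses: test compound given as first of three sequential additions; schedule: overnight plating before 1 h dye loading; technique: Fluo-4 NW calcium-flux fluorescence, kinetic read; evaluation: baseline-normalised fluorescence change ratio, B-scored; control set: plate-wise positive and negative controls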
# RGS4 inh: human RGS4 inhibition. P49798. HEK293 M3R/RGS4 inducible, Fluo-4 calcium flux; hits give high values; triggered by carbachol at its EC20. B-score at 10 µM. actives 0.45% (n = 310,000). AID 463165;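 active = B-score, a plate-corrected calcium signal, over three deviations above library mean, with baseline fluorescence within five deviations of library mean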;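 note: RGS4 expression induced by doxycycline in cells with stable M3 receptor; B-score is computed from the integrated fluorescence ratio over baseline after carbachol; higher B-score means a larger calcium signal and so more RGS4 inhibition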
# Target sequence (P49798 whole entry, looked up): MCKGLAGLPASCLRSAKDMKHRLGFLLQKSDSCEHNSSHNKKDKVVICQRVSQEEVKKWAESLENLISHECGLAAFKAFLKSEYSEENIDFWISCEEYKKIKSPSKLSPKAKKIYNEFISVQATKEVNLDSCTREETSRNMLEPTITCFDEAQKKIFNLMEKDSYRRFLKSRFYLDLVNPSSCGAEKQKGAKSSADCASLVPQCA
# RGS4 inh valid: RGS4 inhibitor validation. shares compounds with RGS4 inh. HEK293 M3R/RGS4, carbachol calcium Fluo-4 fluorescence; carbachol added at its EC20; 0 = buffer wells, 100 = carbachol control. calcium response, % at 10 µM. actives 65% (n = 1,700). AID 492999;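 active = duplicate-averaged calcium response above the buffer-only control mean plus 5 SD of those controls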;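 note: integrated fluorescence ratio F max minus min over baseline F0; higher response in RGS4-induced cells means RGS4 inhibition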
# M3R Ca ctr: counter-screen for RGS4 inhibitors: effect in non-induced cells; shares compounds with RGS4 inh; HEK293 M3R non-induced, carbachol calcium Fluo-4; submaximal (EC20) carbachol stimulus; buffer wells 0%, carbachol control wells 100%; activity (percent), % at 10 µM; actives 20% (n = 1,900); AID 493000; call rule not given here;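 note: RGS4 induction absent so cells express M3R without RGS4; higher means more calcium signal and flags a non-specific hit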
# RGS4 inh ctr2: signal in non-induced cells without carbachol, RGS4 inhibitor counter-screen. shares compounds with RGS4 inh. HEK293 M3R/RGS4 non-induced, Fluo-4 calcium, no carbachol; normalised: buffer wells 0%, carbachol wells 100%. calcium response (agonist-mode artifact), % at 10 µM. actives 22% (n = 1,900);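 active = duplicate-averaged calcium rise in uninduced cells above buffer wells' mean plus 5 SD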
# * hit, by the source's call; i = inactive; nt = not tested or not shown.
SMILES,MrgX1 allo act,MrgX1 antag,RGS4 act,MrgX1 agonist,RGS4 inh,RGS4 inh valid,M3R Ca ctr,RGS4 inh ctr2
COc1cc(OC)cc(C(=O)/C=C2\Sc3ccccc3N2C)c1,i,i,i,i,i,nt,nt,nt
CCOc1cc(/C=C\c2[nH]c(=O)[nH]c(=O)c2[N+](=O)[O-])ccc1OC(C)CC (stereo unspecified),i,i,i,i,i,nt,i,50.5%*
COc1ccc(/C=N/Nc2ccc([N+](=O)[O-])cc2)cc1O,i,i,i,i,i,nt,nt,nt
Cc1ccc(S(=O)(=O)N2CCCOC2CNC(=O)C(=O)NC2CCCC2)cc1 (stereo unspecified),i,i,i,i,i,i,i,i
CN(CC(=O)Nc1ccc(Cl)c(C(F)(F)F)c1)C(=O)Cc1c[nH]c2ccccc12,i,i,i,i,5.94*,18.5%*,i,i
O=C(COc1ccccc1)Nc1nnc(-c2ccc(F)cc2)o1,i,i,i,i,i,nt,nt,nt
Cc1ccc2cc(CN(C(=O)c3ccco3)c3ccccc3)c(=O)[nH]c2c1,i,i,i,i,5.37*,i,i,i
CCOc1ccccc1N1CCN(C(=O)c2c(CC)noc2C)CC1,i,i,i,i,i,nt,nt,nt
Cc1cccc(Cn2cccc2/C=C2/C(=N)N3C=CSC3=NC2=O)c1,i,i,i,i,i,nt,nt,nt
Cc1ccc(O)c(NC(=O)C2CCCN2C(=O)OCc2ccccc2)c1 (stereo unspecified),i,i,i,i,i,nt,nt,nt
CCCCCOc1ccc(C(=O)CCN2CCOCC2)cc1,i,i,i,i,i,nt,nt,nt
CCN(CC)c1ccc(N2C(=O)/C(=C\c3cccnc3)SC2=S)cc1,i,i,i,i,7.28*,i,i,i
N#Cc1c(N2C(=O)Nc3ccccc3N2O)sc2c1CCCCCC2,i,i,i,i,5.24*,15.5%*,41.5%*,i
Nc1ccc(Oc2ccc(F)cc2)nc1,i,i,i,i,i,nt,nt,nt
O=C(NCc1ccco1)Nc1ccc(Br)cc1,i,i,i,i,i,nt,nt,nt
Cc1ccc(-c2c(C#N)c(N)nc3c2CCCCC3)o1,i,i,i,i,i,nt,nt,nt
N#C/C(=C\c1ccc([N+](=O)[O-])cc1)c1nc(C2CC2)cs1,i,i,i,i,12.8*,i,i,56.0%*
O=C(C(=O)N1CCN(c2ccc([N+](=O)[O-])cc2)CC1)c1cn(CC(=O)N2CCOCC2)c2ccccc12,i,i,i,i,i,nt,nt,nt
COc1cccc(/C=N/c2sc(Cc3ccccc3)c(C)c2C(N)=O)c1O,i,i,i,i,4.99*,24.5%*,36.0%*,i
O=C(CSc1nnnn1-c1cccc(Cl)c1)Nc1ccc2c(c1)CCC2,i,i,i,i,i,nt,nt,nt
Cc1cccc(CCN2C(Nc3ccccc3)=NC[C@@H]2C)c1,i,i,nt,i,nt,nt,nt,nt
COc1ccc(OC)c(N(CC(=O)N2CCCCC2)S(=O)(=O)c2ccc(OC)c(OC)c2)c1,i,i,i,i,i,nt,nt,nt
C[C@]12C(=O)N(c3cccc(Cl)c3)C(=O)N1[C@H]1c3ccccc3OC[C@@H]1[C@H]2c1ccccc1,i,-5.97*,i,i,5.96*,16.0%*,i,i
COC(=O)Nc1ccc(=O)n(Cc2c(Cl)cccc2Cl)c1,i,i,i,i,i,nt,i,i
CCC(=O)N1CCc2cc(S(=O)(=O)N3CCCCC3CC)ccc21 (stereo unspecified),i,i,i,i,i,nt,nt,nt
SMILES,MrgX1 allo act,MrgX1 antag,RGS4 act,MrgX1 agonist,RGS4 inh,RGS4 inh valid,M3R Ca ctr,RGS4 inh ctr2
N=C1/C(=C/c2cccn2Cc2ccc(F)cc2)C(=O)N=C2SC=CN12,i,i,i,i,i,nt,i,21.0%*
CS(=O)Cc1cc(Sc2ccccc2)nc(-c2ccncc2)n1 (stereo unspecified),i,i,i,i,i,nt,nt,nt
COc1ccc(NC(=O)CC2C(=O)NCCN2C(=O)Nc2ccc(C(F)(F)F)cc2)cc1 (stereo unspecified),i,i,i,i,8.84*,20.5%*,29.0%*,i
Cc1cccc2sc(NNC(=O)c3ccc(S(=O)(=O)N4CC(C)CC(C)C4)cc3)nc12 (stereo unspecified),i,i,i,i,6.54*,10.0%*,i,i
O=C(NC(C(=O)N/N=C/c1ccccc1)c1n[nH]c(=O)c2ccccc12)c1ccccc1 (stereo unspecified),i,i,i,i,i,i,i,10.5%*
Cc1ccc(-c2nn(-c3ccccc3)c3[nH]c(=O)c(CNCc4ccccc4)cc23)cc1,i,i,i,i,7.01*,19.0%*,i,18.5%*
COc1ccc(N(CC(=O)NCc2ccco2)C(=O)CCC(=O)Nc2ccccn2)cc1,nt,nt,i,nt,i,nt,nt,nt
CCc1ccc(NC(=O)c2ccccc2Br)cc1,i,i,i,i,i,nt,nt,nt
COc1ccc(S(=O)(=O)N2CCOC2CNC(=O)C(=O)NCc2cccnc2)cc1C (stereo unspecified),i,i,i,i,i,nt,nt,nt
COc1ccc(CC(=O)Nc2ccc(S(=O)(=O)Nc3cc(C)on3)cc2)cc1OC,i,i,i,i,i,nt,nt,nt
CCCn1c(C(C)Nc2nc(-c3ccc(Cl)c([N+](=O)[O-])c3)cs2)nc2ccccc21 (stereo unspecified),i,i,i,i,8.01*,16.5%*,i,i
CC(C)NCC(O)c1cc(O)cc(O)c1 (stereo unspecified),i,i,i,i,4.82*,22.0%*,52.0%*,i
CCOC(=O)[C@@H]1[C@H]2COc3ccccc3[C@H]2N2C(=O)N(c3ccccc3)C(=O)[C@]12C,i,i,i,i,i,i,i,i
